Screening results deposited in PubChem by several laboratories.
CaV13 ICDI inh: Disruptors of the CACNA1D IQ motif to Ca2+-dependent inactivation inhibitor domain association, primary screening, Förster resonance energy transfer in intact living …; HEK cells, CFP/YFP FRET ICDI-IQ, plate reader, 10 min; percent FRET-ratio fall versus neutral wells; hit rate 0.098% among 340,000; AID 743397; inhibition, % at 12.3 µM;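 active means mean replicate inhibition of at least 30% and at least 1% of replicates passing that level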;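 further: 0% = median of the neutral control wells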
FAS-TE inh: FAS thioesterase (human) inhibition; P49327; recombinant FAS-TE, OMFH fluorogenic substrate, fluorescence endpoint; inhibition, % at 15 µM; hit rate 0.67% among 360,000;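 active means compounds whose normalised, plate-corrected inhibition of enzyme fluorescence in the single-dose primary screen is 50% or more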;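 further: 0% = DMSO with enzyme and 100% = substrate without enzyme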
Arr AP2 block: human beta-arrestin and AP2 interaction inhibition; FITC-arrestin peptide / GST-AP2 beads, flow cytometry; AP2 beta2 appendage carries R879A mutation; inhibition, % at 10 µM; hit rate 0.31% among 340,000;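 active means inhibition above a set limit, near 3 SD of compounds lacking own fluorescence, cut at about 54% in these data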;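 further: plate controls were DMSO wells for no effect and 5 µM unlabelled arrestin peptide for full effect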
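Test system: GST-tagged AP2 beta2-adaptin appendage (R879A) on 4 µm glutathione beads; also added: fluorescein-tagged arrestin peptide at 50 nM final; timing: 12 min plus 1 h, RT; signal: flow cytometry, FL1 (488/535 nm); read-out: percent drop in bead-associated FITC signal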
ADAM17 inh: inhibitors of human ADAM17; AID 720648; P78536; recombinant ADAM17, EDANS/DABCYL FRET peptide cleavage; inhibition, % at 6.95 µM; hit rate 0.83% among 370,000;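 active means inhibition above the mean of compounds lying between control limits plus 3 SD, set per campaign, cut at about 8.5% in these data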;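 further: 0% = DMSO-only wells as the low control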
ADAM10 inh: ADAM10 inhibition, QFRET primary screen | O14672 | recombinant ADAM10, EDANS/DABCYL FRET peptide cleavage, 3 h | inhibition, % at 7 µM | hit rate 0.62% among 370,000;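 active means inhibition above a per-campaign cutoff equal to the mean of compounds falling between control-based bounds plus 3 SD, cut at about 20% in these data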;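 further: 0% = DMSO wells while the 100% control is not disclosed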
CendR NRP1 mod: modulators of CendR peptide binding to human neuropilin-1 | O14786 | FAM-RPARPAR peptide binding to NRP-1, fluorescence polarization | inhibition, % at 25 µM | hit rate 0.85% among 360,000 | AID 602438;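 active means inhibition or corrected inhibition above about 18%, plus a signal ratio from 0.5 to 1.5, limit read from the data, passing the limit was not always enough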
ADAM10 ctr: inhibits human ADAM10 in ADAM17 exosite counter-screen; shares compounds with ADAM17 inh; recombinant ADAM10, EDANS/DABCYL FRET peptide cleavage, 3 h; inhibition, % at 6.95 µM; hit rate 47% among 2,900;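 active means mean inhibition over the triplicate runs exceeds the activity threshold set in the earlier primary screen, cut at about 20% in these data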;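 further: 0% = DMSO wells and 100% = marimastat wells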
ADAM17 confirm: confirmation of inhibitors of human ADAM17 | shares compounds with ADAM17 inh | recombinant ADAM17, EDANS/DABCYL QFRET peptide cleavage | inhibition, % at 6.95 µM | hit rate 65% among 2,900;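 active means mean inhibition across replicates above the hit cutoff set in the primary screen, cut at about 8.5% in these data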;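 further: 0% = DMSO wells and 100% = marimastat wells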
An asterisk follows results filed as active; / = not tested or not shown. In the library only some 2.9% were active in any assay of this set; here they are far more common.

SMILES	CaV13 ICDI inh	FAS-TE inh	Arr AP2 block	ADAM17 inh	ADAM10 inh	CendR NRP1 mod	ADAM10 ctr	ADAM17 confirm
Cc1ccc(S(=O)(=O)N2C[C@H]3C(=O)C[C@@H](c4cccc(C)c4)N(S(=O)(=O)c4ccc(C)cc4)[C@H]3C[C@H]2c2ccccc2)cc1	/	27	/	8.9*	4	10	10	7
O=C(CSc1nnc(SCc2cccc3ccccc23)s1)N/N=C/c1c[nH]c2ccccc12	-6	28	-7	12*	16	7	17	9.9*
N#CC1(Cc2ccccc2Cl)c2ccccc2C=CN1C(=O)c1ccccc1 (centres undefined)	-5	31	6	11*	15	10	14	9.3*
N=C1/C(=C/c2cccn2CCOc2ccccc2)C(=O)N=C2SC=C(c3ccccc3)N12	-14	41	-5	9.7*	11	-16	15	14*
CCCOc1ccc(CC(=O)NNC(=S)Nc2ccccc2)cc1Br	1	-4	8	12*	13	2	10	9
C#CCSc1ncc(S(=O)(=O)c2ccccc2)c(=O)[nH]1	-5	-7	-10	-2	4	10	/	/
Cc1cccc(C(CC(=O)NCc2ccco2)c2ccccc2)c1O (centres undefined)	-2	-2	-20	-1	-2	3	/	/
CCC(C(=O)Nc1cccc(C(F)(F)F)c1)c1ccccc1 (centres undefined)	-7	30	-1	8.7*	14	0	20*	9.4*
CCCCNC(=O)C[C@H]1C[C@@]2(C(=O)OC)C(=C[C@H](C3CCCC3)O[C@@H]2C)N(Cc2ccccc2)C1=O	-8	/	/	-4	0	/	/	/
Cc1ccc(-n2nnnc2SCC(=O)Nc2ccccc2-c2ccccc2)cc1C	-4	25	-7	9.0*	10	-2	26*	15*
NC(Cc1ccc(C(F)(F)F)cc1)c1csc(NC(=O)Nc2ccccc2Oc2ccccc2)n1 (centres undefined)	-5	-39	/	2	10	-3	/	/
COC(=O)[C@]12C[C@H](CC(=O)NCc3ccc(C)o3)C(=O)N(Cc3cccc4ccccc34)C1=C[C@H](C(C)C)O[C@@H]2C1CC1	/	/	/	11*	19	/	9	8.9*
NC(=O)CC[C@@H]1NC(=O)[C@H](CO)NC(=O)c2cc([N+](=O)[O-])cc(I)c2OCC[C@@H](C(N)=O)NC1=O	-10	-5	5	10*	17	1	12	5
NC(Cc1ccc(F)cc1)c1csc(NC(=O)NC(c2ccccc2)c2ccccc2)n1 (centres undefined)	-5	-2	/	8.8*	12	-2	20*	9.3*
COc1ccccc1C(=O)NNC(=O)c1ccccc1Br	-3	-7	-18	-3	-11	0	/	/
C#Cc1ccc([C@H]2C=C(C(=O)NCc3ccccc3)O[C@@H](OCC)[C@@H]2CCCO)cc1	-5	0	8	0	1	-13	/	/
COc1cc(CNC(=O)c2cc3ccccc3oc2=O)cc(OC)c1OC	-5	-16	-12	-3	-6	-10	/	/
O=C(COC(=O)c1ccccc1Cc1ccccc1)Nc1ccc(SC(F)F)cc1	-5	28	3	9.6*	11	-1	20*	14*
CN(Cc1ccccc1)C(=O)c1ccc(NC(=O)Cc2ccc(NC(=O)C3CCN(C(=O)C4CCCC4)CC3)cc2)cc1	-10	-4	-4	9.1*	3	-4	33*	9.2*
O=C(c1ccc(Cl)cc1)c1cc([N+](=O)[O-])ccc1N1CCOCC1	-2	41	10	3	5	4	/	/
COc1ccc(-c2c(-c3ccc(OCC(=O)NN)cc3O)n[nH]c2C)cc1OC	-17	-57	-5	1	12	8	/	/
COc1ccccc1N1CCN(C(CNC(=O)C2CCCCC2)c2cccnc2)CC1 (centres undefined)	-9	-2	24	-2	-1	-9	/	/
C=CCn1c(-c2csc(-c3ccccc3)n2)n[nH]c1=S	-6	-2	-1	4	1	2	/	/
OC(c1ccc(-c2ccccc2)cc1)c1ncc(-c2ccc(F)cc2)[nH]1 (centres undefined)	-10	15	/	11*	19	-7	23*	12*
O=S1(=O)CCN(Cc2ccc(Cl)cc2)CC1	-1	-5	0	9.2*	13	10	-8	1
SMILES	CaV13 ICDI inh	FAS-TE inh	Arr AP2 block	ADAM17 inh	ADAM10 inh	CendR NRP1 mod	ADAM10 ctr	ADAM17 confirm
CCOC(=O)c1c(C)[nH]c(C)c1S(=O)(=O)NCCc1sccc1C	-4	-1	29	9.0*	6	10	4	7
O=C(NC1CC[C@@]23CCCN2C(=O)CCC[C@H]3C1)c1ccccc1 (some centres undefined)	/	/	/	-2	-1	/	/	/
COc1ccc(C)cc1NC(=O)CSc1nnc(COc2ccc(C)cc2)n1Cc1ccco1	-1	11	1	11*	19	-7	26*	15*
N/C(=N\OC(=O)CCC1CCCCC1)c1ccc([N+](=O)[O-])cc1	-5	27	6	0	3	-7	/	/
Cc1noc(C)c1S(=O)(=O)N(C)C[C@H]1Oc2c(NC(=O)C3CCCCC3)cccc2C(=O)N([C@H](C)CO)C[C@@H]1C	-5	-6	6	10*	5	16	5	2
O=c1[nH][nH]c2c1[C@@H](c1ccc(F)cc1)O[C@H](CCc1ccccc1)C2	-6	-44	/	8	19	-8	/	/
CCOC(=O)C1CSCCS(=O)(=O)N1Cc1cccc(Cl)c1 (centres undefined)	-6	/	/	1	7	/	/	/
C[C@H]1CN=C2N(CCNC(=O)CCC3CCCCC3)[C@H](Cc3ccc(O)cc3)CN21	-11	-10	12	-5	-14	-2	/	/
CCOc1ccc(NC(=O)CN(C)CC(=O)Nc2cc(Cl)ccc2C#N)cc1OCC	-5	0	31	9.0*	12	-8	1	1
CC(C)c1ccc(NC(=O)C2CCCN(S(=O)(=O)c3ccc4c(c3)C(C)(C)C(=O)N4C)C2)cc1 (centres undefined)	-7	19	19	9.6*	19	-3	13	8.8*
CCc1nnc(NS(=O)(=O)c2ccc(NC(=O)c3cccc([N+](=O)[O-])c3)cc2)s1	-2	-9	-6	-3	1	-11	/	/
